# Measurements as given in ChEMBL document CHEMBL4842350, “Discovery of a Novel Bromodomain and Extra Terminal Domain (BET) Protein Inhibitor, I-BET282E, Suitable for Clinical Progression” (J Med Chem, 2021).
# Assays:
# [1] = Half life in CD1 mouse at 1 mg/kg/hr, iv measured upto 24 hrs by LC-MS/MS analysis; assay type: ADME, organism-based; conditions: in vivo
# Method in brief: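 Surgically cannulated male CD1 mice (n = 3), 1 h iv infusion via jugular vein at 1 mg/kg/h (0.2 mg/mL in 2% DMSO/98% 10% Kleptose HPB in saline, 5 mL/kg/h). Tail-vein blood to 24 h plus terminal cardiac sample at 26 h; LC-MS/MS, LLQ 5 ng/mL. Mean ± SD.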
# [2] = Passive permeability in MDCK cells; assay type: ADME, cell-based, Canis lupus familiaris; conditions: dog, read-out: permeability
# Cytochrome P450 2C9 = Cytochrome P450 2C9 (Homo sapiens, UniProt P11712)
# Cytochrome P450 2C9, sequence (P11712 whole entry): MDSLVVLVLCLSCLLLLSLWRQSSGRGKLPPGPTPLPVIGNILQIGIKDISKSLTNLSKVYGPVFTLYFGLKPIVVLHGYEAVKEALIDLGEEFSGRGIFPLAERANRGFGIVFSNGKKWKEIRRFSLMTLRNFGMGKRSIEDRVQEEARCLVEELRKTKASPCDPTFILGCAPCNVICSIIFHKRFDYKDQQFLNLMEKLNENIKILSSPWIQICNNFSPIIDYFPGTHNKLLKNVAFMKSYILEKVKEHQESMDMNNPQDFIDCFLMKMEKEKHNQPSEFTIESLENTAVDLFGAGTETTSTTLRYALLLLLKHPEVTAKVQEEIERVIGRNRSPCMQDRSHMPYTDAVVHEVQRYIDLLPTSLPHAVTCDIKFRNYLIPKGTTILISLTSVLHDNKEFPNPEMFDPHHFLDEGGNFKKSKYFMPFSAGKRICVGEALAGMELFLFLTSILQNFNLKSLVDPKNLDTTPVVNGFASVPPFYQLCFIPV
# [3] = Oral bioavailability in Beagle dog at 3 mg/kg measured upto 24 hrs by HPLC-MS/MS analysis; conditions: in vivo
# [4] = rat, hepatocytes, 2 h, 0.5 µM
# [5] = Tmax in Wistar Han rat at 1 mg/kg, po measured upto 24 hrs by HPLC-MS/MS analysis; assay type: ADME, organism-based; conditions: in vivo
# Method in brief: (§1)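 Oral suspension in 1% (w/v) hydroxypropylmethyl cellulose in water; male rats (n = 3) and male dogs (n = 4). AUC taken from 0 h to last quantifiable time point; Cmax is maximum observed plasma concentration; Tmax reported as median. Mean ± SD.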
# [6] = Volume of distribution at steady state in Wistar Han rat at 1 mg/kg/hr, iv measured upto 26 hrs by LC-MS/MS analysis; assay type: ADME, organism-based; conditions: in vivo, read-out: Vdss
# [7] = Half life in Wistar Han rat at 1 mg/kg/hr, iv measured upto 26 hrs by LC-MS/MS analysis; assay type: ADME, organism-based; conditions: in vivo
# [8] = Total blood clearance in Beagle dog at 1 mg/kg/hr, iv measured upto 28 hrs by LC-MS/MS analysis relative to hepatic blood flow; assay type: ADME, organism-based, Canis lupus familiaris; conditions: in vivo
# [9] = Oral bioavailability in CD1 mouse at 3 mg/kg measured upto 8 hrs by LC-MS/MS analysis; assay type: ADME, organism-based; conditions: in vivo
# Method in brief: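 Naive male CD1 mice (n = 3) given 3 mg/kg by oral gavage as suspension in 1% (w/v) methylcellulose 400, 0.6 mg/mL. Tail-vein blood to 8 h plus terminal cardiac sample at 12 h; LC-MS/MS, LLQ 5 ng/mL.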
# Cytochrome P450 3A4 = Cytochrome P450 3A4 (Homo sapiens, UniProt P08684); test: Inhibition of recombinant human CYP3A4 expressed in Escherichia coli using VR as probe substrate incubated for 15 to 60 mins by fluorometric assay; assay type: ADME
# Cytochrome P450 3A4, sequence (P08684 whole entry): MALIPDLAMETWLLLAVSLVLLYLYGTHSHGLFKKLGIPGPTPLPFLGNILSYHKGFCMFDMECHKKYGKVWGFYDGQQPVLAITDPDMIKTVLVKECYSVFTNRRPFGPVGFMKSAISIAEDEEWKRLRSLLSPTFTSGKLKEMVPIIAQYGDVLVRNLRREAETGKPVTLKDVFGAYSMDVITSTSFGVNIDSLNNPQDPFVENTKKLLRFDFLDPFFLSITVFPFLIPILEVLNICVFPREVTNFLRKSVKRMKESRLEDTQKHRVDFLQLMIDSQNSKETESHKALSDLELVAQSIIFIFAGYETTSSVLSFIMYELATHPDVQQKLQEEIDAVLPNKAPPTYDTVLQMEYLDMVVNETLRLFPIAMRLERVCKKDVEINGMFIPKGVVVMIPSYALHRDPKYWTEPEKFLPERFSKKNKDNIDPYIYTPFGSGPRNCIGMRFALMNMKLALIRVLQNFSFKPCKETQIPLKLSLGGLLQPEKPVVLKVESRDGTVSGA
# Method in brief: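 Recombinant human CYPs coexpressed with NADPH reductase in E. coli bactosomes (0.1 mg protein/mL); profluorescent substrates ER (1A2), BMC (2C19), MMC (2D6), VividGreen or VividRed (3A4).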
# [10] = biological target: T1, Bromodomain-containing protein 4 (Homo sapiens, UniProt O60885); test: Inhibition of BRD4 in human PBMC assessed as reduction in LPS-induced IL-6 secretion incubated for 18 to 24 hrs by MSD assay
# [11] = AUC(0 to t) in Beagle dog at 5 mg/kg, po measured upto 24 hrs by HPLC-MS/MS analysis; assay type: ADME, organism-based, Canis lupus familiaris; set-up: route oral, dose 5 mg/kg, time <=24; conditions: in vivo; method in brief: as §1
# [12] = Volume of distribution at steady state in Beagle dog at 1 mg/kg/hr, iv measured upto 28 hrs by LC-MS/MS analysis; assay type: ADME, organism-based, Canis lupus familiaris; conditions: in vivo, read-out: Vdss
# [13] = biological target: T1, Bromodomain-containing protein 4; test: Binding affinity to BRD4 (unknown origin) by ITC assay
# [14] = biological target: CREB-binding protein (Homo sapiens) (UniProt Q92793); test: Binding affinity to CBP (unknown origin) by ITC assay
# CREB-binding protein (Homo sapiens), sequence (Q92793 2-2442 limits assumed): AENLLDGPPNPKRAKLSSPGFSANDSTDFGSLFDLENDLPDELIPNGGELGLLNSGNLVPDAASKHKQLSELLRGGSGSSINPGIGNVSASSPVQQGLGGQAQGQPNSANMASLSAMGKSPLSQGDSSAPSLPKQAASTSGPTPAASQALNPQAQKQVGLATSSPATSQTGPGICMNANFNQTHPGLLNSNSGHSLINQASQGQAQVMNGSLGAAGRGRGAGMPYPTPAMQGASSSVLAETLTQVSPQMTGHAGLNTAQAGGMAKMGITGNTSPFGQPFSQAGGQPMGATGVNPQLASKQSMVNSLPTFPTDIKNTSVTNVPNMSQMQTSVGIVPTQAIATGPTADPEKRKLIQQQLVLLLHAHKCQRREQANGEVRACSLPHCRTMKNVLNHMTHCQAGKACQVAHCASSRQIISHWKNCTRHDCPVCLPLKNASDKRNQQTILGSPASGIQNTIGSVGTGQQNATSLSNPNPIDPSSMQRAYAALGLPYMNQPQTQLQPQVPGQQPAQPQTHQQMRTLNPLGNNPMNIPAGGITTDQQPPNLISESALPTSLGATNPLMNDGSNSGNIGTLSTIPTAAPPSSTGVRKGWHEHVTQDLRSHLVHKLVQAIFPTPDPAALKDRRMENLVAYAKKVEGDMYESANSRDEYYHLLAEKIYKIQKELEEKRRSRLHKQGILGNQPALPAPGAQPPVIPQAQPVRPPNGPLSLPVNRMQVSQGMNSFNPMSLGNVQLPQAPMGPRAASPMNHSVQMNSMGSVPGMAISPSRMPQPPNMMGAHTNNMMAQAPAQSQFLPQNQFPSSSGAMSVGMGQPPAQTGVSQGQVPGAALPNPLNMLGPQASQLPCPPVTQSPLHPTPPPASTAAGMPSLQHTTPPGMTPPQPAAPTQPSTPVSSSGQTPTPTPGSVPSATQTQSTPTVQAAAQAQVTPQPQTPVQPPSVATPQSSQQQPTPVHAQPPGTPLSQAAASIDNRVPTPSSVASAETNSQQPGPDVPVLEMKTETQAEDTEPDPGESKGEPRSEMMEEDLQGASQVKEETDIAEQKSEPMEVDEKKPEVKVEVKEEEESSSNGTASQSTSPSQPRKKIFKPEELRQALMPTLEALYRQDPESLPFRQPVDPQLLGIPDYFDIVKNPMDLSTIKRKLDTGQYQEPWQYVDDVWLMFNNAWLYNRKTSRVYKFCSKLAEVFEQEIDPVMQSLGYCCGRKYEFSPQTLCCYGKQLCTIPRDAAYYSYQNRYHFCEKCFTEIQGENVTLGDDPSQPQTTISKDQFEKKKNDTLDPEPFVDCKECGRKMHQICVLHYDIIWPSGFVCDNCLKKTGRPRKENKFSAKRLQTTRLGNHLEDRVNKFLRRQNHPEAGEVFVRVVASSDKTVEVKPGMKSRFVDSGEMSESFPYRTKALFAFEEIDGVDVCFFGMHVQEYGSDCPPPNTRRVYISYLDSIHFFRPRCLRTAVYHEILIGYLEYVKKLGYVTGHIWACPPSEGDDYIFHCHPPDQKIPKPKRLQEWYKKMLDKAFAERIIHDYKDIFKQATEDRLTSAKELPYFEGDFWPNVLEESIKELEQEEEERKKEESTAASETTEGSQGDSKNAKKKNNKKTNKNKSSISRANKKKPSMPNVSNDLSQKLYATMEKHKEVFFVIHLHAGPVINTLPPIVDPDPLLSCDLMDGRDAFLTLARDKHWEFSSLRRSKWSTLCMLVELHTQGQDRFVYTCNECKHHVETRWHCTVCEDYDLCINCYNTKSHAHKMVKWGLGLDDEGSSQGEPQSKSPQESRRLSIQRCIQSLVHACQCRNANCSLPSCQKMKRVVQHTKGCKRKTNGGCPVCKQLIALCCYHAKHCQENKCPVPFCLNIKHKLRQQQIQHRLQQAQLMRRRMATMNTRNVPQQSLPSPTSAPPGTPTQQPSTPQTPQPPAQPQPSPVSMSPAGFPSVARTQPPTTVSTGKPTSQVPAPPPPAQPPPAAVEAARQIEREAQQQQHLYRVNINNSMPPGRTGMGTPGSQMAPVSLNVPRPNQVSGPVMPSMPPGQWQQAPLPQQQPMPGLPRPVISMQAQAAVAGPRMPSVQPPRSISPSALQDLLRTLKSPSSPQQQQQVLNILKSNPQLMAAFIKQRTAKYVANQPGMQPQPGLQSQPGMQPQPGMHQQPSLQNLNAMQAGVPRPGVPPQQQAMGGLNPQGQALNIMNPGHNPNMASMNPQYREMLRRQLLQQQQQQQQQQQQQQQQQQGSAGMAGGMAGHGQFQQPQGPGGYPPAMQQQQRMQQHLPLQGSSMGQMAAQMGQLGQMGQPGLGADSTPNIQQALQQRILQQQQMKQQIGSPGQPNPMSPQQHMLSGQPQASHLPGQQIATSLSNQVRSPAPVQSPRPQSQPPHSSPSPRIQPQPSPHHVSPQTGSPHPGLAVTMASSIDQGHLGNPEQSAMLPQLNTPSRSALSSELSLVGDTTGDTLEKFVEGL
smiles,measurement,setting,value
COC[C@@H](C)n1c(C2CCOCC2)nc2cnc3cc(-c4c(C)noc4C)c(OC)cc3c21,half-life,[1],1.2 h
same,Papp,[2],34.6 ×10⁻⁶ cm/s
same,IC50,Cytochrome P450 2C9,> 50 µM
same,F,[3],31%
same,CLint,[4],< 0.86 mL/min/g liver
same,Tmax,[5],1 h
same,Vd,[6],2.2 L/kg
same,half-life,[7],1.4 h
same,CLH,[8],68%
same,bioavailability,[9],51%
same,IC50,Cytochrome P450 3A4,> 50 µM
same,IC50,[10],0.1 µM
same,AUCt,[11],367 ng·h/mL
same,Vd,[12],3.1 L/kg
same,Activity,[13],47.5 nM
same,Activity,[14],1730 nM
